In ChEMBL document CHEMBL5120856, “New salicylic acid derivatives, double inhibitors of glycolate oxidase and lactate dehydrogenase, as effective agents decreasing oxalate production” (Eur J Med Chem, 2022):
pEC50, pIC50, pKi: −log10 of the molar value. Calls of active or inactive are those of the source. No cut-off for these calls is given here.

Columns and labels:
[1] = molecular target: T1, 2-Hydroxyacid oxidase 1 (Homo sapiens, UniProt Q9UJM8); test: Inhibition of N-terminal His-tagged human recombinant glycolate oxidase expressed in Escherichia coli BL21 (DE3) cells using glycolate as substrate preincubated for 10 mins followed by substrate addition and measured after 10 mins by Amplex red and horseradish peroxidase based fluorescence assay
T1 sequence (Q9UJM8 whole entry): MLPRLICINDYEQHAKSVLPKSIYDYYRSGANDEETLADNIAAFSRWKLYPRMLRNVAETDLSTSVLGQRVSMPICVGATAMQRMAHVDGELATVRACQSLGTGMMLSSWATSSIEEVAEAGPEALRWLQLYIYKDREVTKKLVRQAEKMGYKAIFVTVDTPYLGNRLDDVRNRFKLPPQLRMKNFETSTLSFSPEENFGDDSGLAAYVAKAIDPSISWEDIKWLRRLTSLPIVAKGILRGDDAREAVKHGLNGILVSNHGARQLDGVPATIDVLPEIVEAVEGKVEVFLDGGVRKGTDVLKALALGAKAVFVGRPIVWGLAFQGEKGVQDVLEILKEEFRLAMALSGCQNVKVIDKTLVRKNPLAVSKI

[2] = molecular target: T2, 2-Hydroxyacid oxidase 1 (Mus musculus, UniProt Q9WU19); test: Inhibition of N-terminal His-tagged mouse recombinant glycolate oxidase expressed in Escherichia coli BL21 (DE3) cells using glycolate as substrate preincubated for 10 mins followed by substrate addition and measured after 10 mins by Amplex red and horseradish peroxidase based fluorescence assay
T2 sequence (Q9WU19 whole entry): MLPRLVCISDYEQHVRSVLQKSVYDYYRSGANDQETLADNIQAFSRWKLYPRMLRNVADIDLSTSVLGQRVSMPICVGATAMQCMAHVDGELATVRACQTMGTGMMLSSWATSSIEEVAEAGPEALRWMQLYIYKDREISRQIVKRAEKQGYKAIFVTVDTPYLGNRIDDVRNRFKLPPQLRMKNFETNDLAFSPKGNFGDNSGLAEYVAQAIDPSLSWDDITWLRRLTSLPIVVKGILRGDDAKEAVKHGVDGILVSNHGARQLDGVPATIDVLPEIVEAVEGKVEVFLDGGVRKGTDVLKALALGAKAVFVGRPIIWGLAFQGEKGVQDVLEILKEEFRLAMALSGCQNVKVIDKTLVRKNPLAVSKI

[3] = molecular target: T3, L-lactate dehydrogenase A chain (Homo sapiens, UniProt P00338); test: Inhibition of human recombinant LDHA using pyruvate as substrate preincubated for 10 mins followed by substrate addition and measured every 60 sec for 10 mins in the presence of NADH by fluorescence assay
[4] = molecular target: T4, L-lactate dehydrogenase B chain (Homo sapiens, UniProt P07195); test: Inhibition of human recombinant LDHB using pyruvate as substrate preincubated for 10 mins followed by substrate addition and measured every 60 sec for 10 mins in the presence of NADH by fluorescence assay
[5] = molecular target: T1, 2-Hydroxyacid oxidase 1; test: Non-competitive mixed inhibition of N-terminal His-tagged human recombinant glycolate oxidase expressed in Escherichia coli BL21 (DE3) cells assessed as inhibition constant using varying concentration of glycolate as substrate measured every 60 sec for 15 mins by Amplex red and horseradish peroxidase based fluorescence assay
[6] = molecular target: T3, L-lactate dehydrogenase A chain; test: Non-competitive inhibition of human recombinant LDHA assessed as inhibition constant using varying concentration of pyruvate as substrate preincubated for 10 mins followed by substrate addition and measured every 60 sec for 10 mins in the presence of NADH by fluorescence assay
[7] = molecular target: T5, 2-Hydroxyacid oxidase 1 (Homo sapiens) (UniProt Q9UJM8); test: Non-competitive mixed inhibition of N-terminal His-tagged human recombinant glycolate oxidase expressed in Escherichia coli BL21 (DE3) cells assessed as decrease in Vmax with increase in apparent Km using glycolate as substrate upto 60 microM
T5 sequence (whole entry): T1 sequence (Q9UJM8 whole entry)

[8] = molecular target: T3, L-lactate dehydrogenase A chain; test: Non-competitive inhibition of human recombinant LDHA assessed as decrease in Vmax with no effect on Km using pyruvate as substrate upto 20 uM
[9] = test system: Hepatocyte; test: Inhibition of GO/LDHA in hyperoxaluric-primary hepatocyte isolated from Agxt1 knockdown PH1 C57BL/6 mouse assessed as relative oxalate output at 10 uM measured at 24 hrs in the presence of glycolate relative to control; type: cell-based
How it was run: (§1)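 Agxt1-/- mouse primary hepatocytes cultured with 5 mM glycolate, inhibitor at 10 μM; extracellular oxalate measured by colorimetric kit 24 and 48 h after inhibitor addition; relative oxalate = oxalate with inhibitor over oxalate without inhibitor; negative values mean below detection limit; mean of three/four replicates ± SD.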

[10] = test system: Hepatocyte; test: Inhibition of GO/LDHA in hyperoxaluric-primary hepatocyte isolated from Agxt1 knockdown PH1 C57BL/6 mouse assessed as relative oxalate output at 10 uM measured at 48 hrs in the presence of glycolate relative to control; type: cell-based; how it was run: as §1
[11] = test system: Hepatocyte; test: Inhibition of GO/LDHA in hyperoxaluric-primary hepatocyte isolated from Grhpr-knockdown PH2 C57BL/6 mouse assessed as relative oxalate output at 10 uM measured at 24 hrs in the presence of glycolate relative to control; type: cell-based
How it was run: (§2)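 Grhpr-/- mouse primary hepatocytes cultured with 10 mM glycolate, inhibitor at 10 μM; extracellular oxalate determined colorimetrically at 24 and 48 h post-treatment, expressed relative to untreated medium (RO); negative RO means below detection limit; three/four replicates, mean ± SD.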

[12] = test system: Hepatocyte; test: Inhibition of GO/LDHA in hyperoxaluric-primary hepatocyte isolated from Grhpr-knockdown PH2 C57BL/6 mouse assessed as relative oxalate output at 10 uM measured at 48 hrs in the presence of glycolate relative to control; type: cell-based; how it was run: as §2
[13] = test system: Hepatocyte; test: Inhibition of GO/LDHA in hyperoxaluric-primary hepatocyte isolated from Hoga1-knockdown PH3 C57BL/6 mouse assessed as relative oxalate output at 10 uM measured at 24 hrs in the presence of hydroxyproline relative to control; type: cell-based
How it was run: (§3)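 Hoga1-/- mouse primary hepatocytes challenged with 10 mM hydroxyproline, inhibitor 10 μM; extracellular oxalate measured by colorimetric kit 24 and 48 h after dosing, given as ratio to oxalate without inhibitor; negative values are below detection limit; mean of three/four replicates ± SD.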

[14] = test system: Hepatocyte; test: Inhibition of GO/LDHA in hyperoxaluric-primary hepatocyte isolated from Hoga1-knockdown PH3 C57BL/6 mouse assessed as relative oxalate output at 10 uM measured at 48 hrs in the presence of hydroxyproline relative to control; type: cell-based; how it was run: as §3
[15] = test system: Hepatocyte; test: Cytotoxicity against hyperoxaluric-primary hepatocyte isolated from Hoga1-knockdown PH3 C57BL/6 mouse assessed as cell death at 10 uM by MTS assay; type: toxicity, cell-based; settings: hepatocytes, Hoga1-knockdown PH3, 10 µM
How it was run: (§4)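 Primary hepatocytes from Agxt1-/- (PH1, 5 mM glycolate), Grhpr-/- (PH2, 10 mM glycolate) or Hoga1-/- (PH3, 10 mM hydroxyproline) mice, incubated with inhibitor at 10 μM; viability followed through the oxalate assay by MTS tetrazolium method.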

[16] = test system: Hepatocyte; test: Cytotoxicity against hyperoxaluric-primary hepatocyte isolated from Grhpr-knockdown PH2 C57BL/6 mouse assessed as cell death at 10 uM by MTS assay; type: toxicity, cell-based; settings: hepatocytes, Grhpr-knockdown PH2 (primary hyperoxaluria type 2); how it was run: as §4
[17] = test system: Hepatocyte; test: Cytotoxicity against hyperoxaluric-primary hepatocyte isolated from Agxt1-knockdown PH1 C57BL/6 mouse assessed as cell death at 10 uM by MTS assay; type: toxicity, cell-based; settings: hepatocytes, Agxt1-knockdown PH1, 10 µM; how it was run: as §4
[18] = molecular target: T6, Prostaglandin G/H synthase 2 (Homo sapiens, UniProt P35354); test: Inhibition of human COX-2 using arachidonic acid as substrate measured every 60 sec for 10 mins by fluorescence based assay
T6 sequence (P35354 whole entry): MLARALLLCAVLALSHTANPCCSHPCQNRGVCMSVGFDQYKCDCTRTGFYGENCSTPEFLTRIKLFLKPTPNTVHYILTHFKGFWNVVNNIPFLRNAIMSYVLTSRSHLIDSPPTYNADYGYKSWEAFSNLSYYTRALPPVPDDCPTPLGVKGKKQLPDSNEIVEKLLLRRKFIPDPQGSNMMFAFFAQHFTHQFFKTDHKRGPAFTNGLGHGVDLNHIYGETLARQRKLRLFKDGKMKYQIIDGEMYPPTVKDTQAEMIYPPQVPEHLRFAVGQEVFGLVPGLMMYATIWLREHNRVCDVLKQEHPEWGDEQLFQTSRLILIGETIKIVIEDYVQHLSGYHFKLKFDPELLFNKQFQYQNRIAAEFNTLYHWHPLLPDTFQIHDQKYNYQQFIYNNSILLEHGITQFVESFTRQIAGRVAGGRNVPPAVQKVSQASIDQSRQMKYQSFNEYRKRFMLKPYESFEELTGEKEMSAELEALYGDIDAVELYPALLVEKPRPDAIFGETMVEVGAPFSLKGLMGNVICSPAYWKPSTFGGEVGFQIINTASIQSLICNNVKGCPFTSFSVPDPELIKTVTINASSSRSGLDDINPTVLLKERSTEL

[19] = test system: HEK293; test: Cytotoxicity against HEK293 cells assessed as reduction in cell viability upto 50 uM measured after 48 hrs by MTT assay; type: toxicity, cell-based; settings: human, hek293, 48 h
[20] = molecular target: T2, 2-Hydroxyacid oxidase 1; test: Non-competitive mixed inhibition of N-terminal His-tagged mouse recombinant glycolate oxidase expressed in Escherichia coli BL21 (DE3) cells assessed as inhibition constant using varying concentration of glycolate as substrate measured every 60 sec for 15 mins by Amplex red and horseradish peroxidase based fluorescence assay
[21] = molecular target: T4, L-lactate dehydrogenase B chain; test: Non-competitive inhibition of human recombinant LDHB assessed as inhibition constant using varying concentration of pyruvate as substrate preincubated for 10 mins followed by substrate addition and measured every 60 sec for 10 mins in the presence of NADH by fluorescence assay
[22] = molecular target: T7, 2-Hydroxyacid oxidase 1 (Mus musculus) (UniProt Q9WU19); test: Non-competitive mixed inhibition of N-terminal His-tagged mouse recombinant glycolate oxidase expressed in Escherichia coli BL21 (DE3) cells assessed as decrease in Vmax with increase in apparent Km using glycolate as substrate upto 60 microM
T7 sequence (whole entry): T2 sequence (Q9WU19 whole entry)

[23] = test system: Hepatocyte; test: Inhibition of GO/LDHA in hyperoxaluric-primary hepatocyte isolated from Agxt1 knockdown PH1 C57BL/6 mouse assessed as reduction in extracellular oxalate concentration at 10 uM measured at 48 hrs in the presence of glycolate relative to control; type: cell-based; parameters: scale not given: the % may be the effect or the level left; how it was run: as §1
[24] = Inhibition of GO/LDHA in hyperoxaluric-primary hepatocyte isolated from Agxt1 knockdown PH1 C57BL/6 mouse measured at 24 hrs in the presence of 5 mM glycolate; type: cell-based
How it was run: (§5)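 Agxt1-/- hepatocytes with 5 mM glycolate; eight inhibitor concentrations per replicate; extracellular oxalate measured colorimetrically at 24 or 48 h; EC50 as mean of three/four replicates ± SD.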

[25] = Inhibition of GO/LDHA in hyperoxaluric-primary hepatocyte isolated from Grhpr-knockdown PH2 C57BL/6 mouse measured at 24 hrs in the presence of 10 mM glycolate; type: cell-based
How it was run: (§6)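 Grhpr-/- hepatocytes with 10 mM glycolate; eight inhibitor concentrations per replicate; colorimetric extracellular oxalate at 24 or 48 h; EC50 as mean of three/four replicates ± SD.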

[26] = Inhibition of GO/LDHA in hyperoxaluric-primary hepatocyte isolated from Agxt1 knockdown PH1 C57BL/6 mouse measured at 48 hrs in the presence of 5 mM glycolate; type: cell-based; how it was run: as §5
[27] = Inhibition of GO/LDHA in hyperoxaluric-primary hepatocyte isolated from Grhpr-knockdown PH2 C57BL/6 mouse measured at 48 hrs in the presence of 10 mM glycolate; type: cell-based; how it was run: as §6

T4 sequence (P07195 whole entry): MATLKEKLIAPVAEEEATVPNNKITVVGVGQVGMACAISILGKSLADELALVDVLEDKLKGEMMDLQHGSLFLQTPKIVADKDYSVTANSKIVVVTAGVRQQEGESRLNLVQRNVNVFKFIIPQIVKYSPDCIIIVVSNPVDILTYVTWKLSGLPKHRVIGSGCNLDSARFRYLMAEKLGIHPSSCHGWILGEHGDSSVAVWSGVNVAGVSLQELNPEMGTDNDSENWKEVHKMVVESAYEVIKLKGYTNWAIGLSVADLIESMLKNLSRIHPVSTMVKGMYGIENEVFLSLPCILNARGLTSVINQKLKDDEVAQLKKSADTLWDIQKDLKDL

Row | Structure (SMILES) | pIC50 [1] | pIC50 [2] | pIC50 [3] | pIC50 [4] | pKi [5] | pKi [6] | fold change (FC) [9] | fold change (FC) [10] | fold change (FC) [11] | fold change (FC) [12] | fold change (FC) [13] | fold change (FC) [14] | Activity [15] | Activity [16] | Activity [17] | pIC50 [18] | Activity [19] | further results
1 | N.O=C(O)c1cc(-c2ccc(CNc3ccc(Br)cc3)o2)ccc1O | 5.38 | 5.51 | 6.22 | 5.96 | 5.96 | 6.05 | 0.19 | 0.57 | 0.41 | 0.56 | 0.26 | 0.18 | Non-Toxic | Non-Toxic | Non-Toxic | 4.46 | Non-Toxic | inhibition [7]: Active; inhibition [8]: Active
2 | O=Cc1ccc(-c2ccc(O)c(C(=O)O)c2)o1 |  | 4.84 |  | 4.54 | 4.74 | 5.85 |  |  |  |  |  |  | Non-Toxic | Non-Toxic | Non-Toxic |  | Non-Toxic | pKi [20]: 5.10; pKi [21]: 4.89; inhibition [22]: Active; Activity [23]: 60%; pEC50 [24]: 5.46; pEC50 [25]: 5.74; pEC50 [26]: 5.08; pEC50 [27]: 5.72
3 | C#CCCCC(=O)Nc1ccc(C(=O)c2ccc(NCc3ccc(-c4ccc(O)c(C(=O)O)c4)o3)cc2)cc1.N | 5.62 | 5.89 | 6.30 | 6.52 |  |  | 0.5 | 0.79 | 0.4 | 0.52 | 0.2 | 0.14 | Non-Toxic | Non-Toxic | Non-Toxic | 4.44 | Non-Toxic | 
